Source: ChEMBL document CHEMBL4177755, “Combating Drug-Resistant Fungi with Novel Imperfectly Amphipathic Palindromic Peptides” (J Med Chem, 2018)
In brackets after ≈: the same amount, converted by molar mass.

Key:
Assay type in all cases: functional
[1] = tested on: Candida albicans; assay: Antifungal activity against Candida albicans cgmcc 2.2086 in presence of 12.5% human heat-inactivated serum by broth dilution method
[2] = tested on: Candida albicans; assay: Fungicidal activity against Candida albicans 58288 after 96 hrs; settings: Candida albicans, 58288, 96 h; read-out: MFC99.9
Outline: (§1)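 After the 48 h, 28 °C broth microdilution in MOPS-buffered RPMI 1640 (inoculum (0.5−1) × 10^3 CFU/mL), 50 μL from each well was plated on YM agar for a further 48 h at 28 °C. MFC is the lowest concentration killing at least 99.9% of cells. Triplicate, three biological replicates.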

[3] = tested on: Candida albicans; assay: Antifungal activity against Candida albicans SP3903 after 48 hrs by broth microdilution method; settings: SP3903, 48 h
Outline: (§2)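 Modified CLSI M27-A2 broth microdilution. Yeast at (0.5−1) × 10^3 CFU/mL in MOPS-buffered RPMI 1640 was mixed 1:1 with peptide serially diluted in 0.2% BSA and incubated 48 h at 28 °C. Absorbance was read at 492 nm; MIC is the lowest concentration inhibiting 95% of growth. Triplicate, three biological replicates.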

[4] = tested on: Pichia kudriavzevii; assay: Antifungal activity against Candida krusei cgmcc 2.1857 after 48 hrs by broth microdilution method; settings: cgmcc 2.1857, 48 h
Outline: (§3)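 Modified CLSI M27-A2 broth microdilution. Yeast were suspended in MOPS-buffered RPMI 1640 at a final (0.5−1) × 10^3 CFU/mL and mixed 1:1 with peptide serially diluted in 0.2% BSA. Plates were incubated 48 h at 28 °C and read at A492. MIC is the lowest concentration giving 95% inhibition. Run in triplicate with three biological replicates.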

[5] = tested on: Candida albicans; assay: Antifungal activity against Candida albicans cgmcc 2.2086 in presence of 25% human heat-inactivated serum by broth dilution method
[6] = tested on: Candida albicans; assay: Antifungal activity against Candida albicans SP3902 after 48 hrs by broth microdilution method; settings: SP3902, 48 h; outline: as §2
[7] = tested on: Candida tropicalis; assay: Antifungal activity against Candida tropicalis cgmcc 2.1975 after 48 hrs by broth microdilution method; settings: cgmcc 2.1975, 48 h; outline: as §3
[8] = tested on: Candida albicans; assay: Antifungal activity against Candida albicans SP3876 after 48 hrs by broth microdilution method; settings: SP3876, 48 h; outline: as §2
[9] = tested on: Candida albicans; assay: Fungicidal activity against fluconazole-resistant Candida albicans 56214 after 96 hrs; settings: Candida albicans, 56214, 96 h; read-out: MFC99.9; outline: as §1
[10] = tested on: Candida albicans; assay: Antifungal activity against Candida albicans cgmcc 2.2086 in presence of KCl by broth dilution method
[11] = tested on: Candida albicans; assay: Antifungal activity against Candida albicans cgmcc 2.2086 after 48 hrs by broth microdilution method; settings: cgmcc 2.2086, 48 h; outline: as §2
[12] = tested on: Candida albicans; assay: Antifungal activity against Candida albicans isolated from alveolar fluid after 48 hrs by broth microdilution method; outline: as §2
[13] = tested on: Candida albicans; assay: Fungicidal activity against Candida albicans SP3903 after 96 hrs; settings: SP3903, 96 h, read-out: MFC99.9; outline: as §1
[14] = tested on: Candida albicans; assay: Antifungal activity against Candida albicans cgmcc 2.2086 in presence of CaCl2 by broth dilution method
[15] = tested on: Candida albicans; assay: Antifungal activity against Candida albicans cgmcc 2.2086 in presence of FeCl3 by broth dilution method
[16] = tested on: Candida albicans; assay: Antifungal activity against Candida albicans cgmcc 2.2086 in presence of NaCl by broth dilution method
[17] = tested on: Candida albicans; assay: Fungicidal activity against Candida albicans SP3876 after 96 hrs; settings: SP3876, 96 h, read-out: MFC99.9; outline: as §1
[18] = tested on: Candida albicans; assay: Antifungal activity against fluconazole-resistant Candida albicans 17546 after 48 hrs by broth microdilution method; settings: Candida albicans, 17546, 48 h; outline: as §2
[19] = tested on: Pichia kudriavzevii; assay: Fungicidal activity against Candida krusei cgmcc 2.1857 after 96 hrs; settings: cgmcc 2.1857, 96 h, read-out: MFC99.9
Outline: (§4)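 Wells from the 48 h, 28 °C RPMI 1640/MOPS microdilution plates were plated on YM agar and incubated a further 48 h at 28 °C. MFC is the lowest concentration killing at least 99.9% of cells. Run in triplicate with three biological replicates.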

[20] = tested on: Candida albicans; assay: Fungicidal activity against Candida albicans SP3931 after 96 hrs; settings: SP3931, 96 h, read-out: MFC99.9; outline: as §1
[21] = tested on: Candida albicans; assay: Fungicidal activity against Candida albicans 14936 after 96 hrs; settings: Candida albicans, 14936, 96 h; read-out: MFC99.9; outline: as §1
[22] = tested on: Candida albicans; assay: Antifungal activity against fluconazole-resistant Candida albicans 56214 after 48 hrs by broth microdilution method; settings: Candida albicans, 56214, 48 h; outline: as §2
[23] = tested on: Candida albicans; assay: Antifungal activity against Candida albicans cgmcc 2.2086 in presence of 50% human heat-inactivated serum by broth dilution method
[24] = tested on: Candida albicans; assay: Antifungal activity against fluconazole-resistant Candida albicans 56452 after 48 hrs by broth microdilution method; settings: Candida albicans, 56452, 48 h; outline: as §2
[25] = tested on: Candida albicans; assay: Fungicidal activity against Candida albicans SP3902 after 96 hrs; settings: SP3902, 96 h, read-out: MFC99.9; outline: as §1
[26] = tested on: Candida tropicalis; assay: Fungicidal activity against Candida tropicalis cgmcc 2.1975 after 96 hrs; settings: cgmcc 2.1975, 96 h, read-out: MFC99.9; outline: as §4
[27] = tested on: Candida albicans; assay: Fungicidal activity against Candida albicans isolated from alveolar fluid after 96 hrs; settings: read-out: MFC99.9; outline: as §1
[28] = tested on: Candida albicans; assay: Fungicidal activity against fluconazole-resistant Candida albicans 17546 after 96 hrs; settings: Candida albicans, 17546, 96 h; read-out: MFC99.9; outline: as §1
[29] = tested on: Candida albicans; assay: Antifungal activity against Candida albicans 58288 after 48 hrs by broth microdilution method; settings: Candida albicans, 58288, 48 h; outline: as §2
[30] = tested on: Candida parapsilosis; assay: Antifungal activity against Candida parapsilosis cgmcc 2.3989 after 48 hrs by broth microdilution method; settings: Lodderomyces parapsilosis, cgmcc 2.3989, 48 h; outline: as §3
[31] = tested on: Candida albicans; assay: Fungicidal activity against fluconazole-resistant Candida albicans 56452 after 96 hrs; settings: Candida albicans, 56452, 96 h; read-out: MFC99.9; outline: as §1
[32] = tested on: Candida parapsilosis; assay: Fungicidal activity against Candida parapsilosis cgmcc 2.3989 after 96 hrs; settings: Lodderomyces parapsilosis, cgmcc 2.3989, 96 h; read-out: MFC99.9; outline: as §4
[33] = tested on: Candida albicans; assay: Fungicidal activity against Candida albicans cgmcc 2.2086 after 96 hrs; settings: cgmcc 2.2086, 96 h, read-out: MFC99.9; outline: as §1
[34] = tested on: Candida albicans; assay: Antifungal activity against Candida albicans cgmcc 2.2086 in presence of MgCl2 by broth dilution method
[35] = tested on: Candida albicans; assay: Antifungal activity against Candida albicans 14936 after 48 hrs by broth microdilution method; settings: Candida albicans, 14936, 48 h; outline: as §2
[36] = tested on: Candida albicans; assay: Antifungal activity against Candida albicans SP3931 after 48 hrs by broth microdilution method; settings: SP3931, 48 h; outline: as §2
[37] = tested on: Candida albicans; assay: Antifungal activity against Candida albicans cgmcc 2.2086 in presence of NH4Cl by broth dilution method
[38] = tested on: Candida albicans; assay: Antifungal activity against Candida albicans cgmcc 2.2086 in presence of ZnCl2 by broth dilution method

C[C@@H]1[C@H](O)[C@@H](C)/C=C/C=C/C=C/C=C/C=C/C=C/C=C/[C@H](O[C@@H]2O[C@H](C)[C@@H](O)[C@H](N)[C@@H]2O)C[C@@H]2O[C@](O)(C[C@@H](O)C[C@@H](O)[C@H](O)CC[C@@H](O)C[C@@H](O)CC(=O)O[C@H]1C)C[C@H](O)[C@H]2C(=O)O [AMPHOTERICIN B]
MIC [1]: 1 µM | MFC [2]: 2 µM (≈ 1.85 µg/mL) | MIC95 [3]: 0.125 µM (≈ 0.116 µg/mL) | MIC95 [4]: 1 µM (≈ 0.924 µg/mL) | MIC [5]: 1 µM | MIC95 [6]: 0.25 µM (≈ 0.231 µg/mL) | MIC95 [7]: 1 µM (≈ 0.924 µg/mL) | MIC95 [8]: 0.25 µM (≈ 0.231 µg/mL) | MFC [9]: 2 µM (≈ 1.85 µg/mL) | MIC [10]: 1 µM | MIC95 [11]: 1 µM (≈ 0.924 µg/mL) | MIC95 [12]: 1 µM (≈ 0.924 µg/mL) | MFC [13]: 1 µM (≈ 0.924 µg/mL) | MIC [14]: 2 µM | MIC [15]: 1 µM | MIC [16]: 1 µM | MFC [17]: 0.5 µM (≈ 0.462 µg/mL) | MIC95 [18]: 0.25 µM (≈ 0.231 µg/mL) | MFC [19]: 1 µM (≈ 0.924 µg/mL) | MFC [20]: 1 µM (≈ 0.924 µg/mL) | MFC [21]: 0.5 µM (≈ 0.462 µg/mL) | MIC95 [22]: 1 µM (≈ 0.924 µg/mL) | MIC [23]: 1 µM | MIC95 [24]: 1 µM (≈ 0.924 µg/mL) | MFC [25]: 1 µM (≈ 0.924 µg/mL) | MFC [26]: 2 µM (≈ 1.85 µg/mL) | MFC [27]: 2 µM (≈ 1.85 µg/mL) | MFC [28]: 1 µM (≈ 0.924 µg/mL) | MIC95 [29]: 0.5 µM (≈ 0.462 µg/mL) | MIC95 [30]: 2 µM (≈ 1.85 µg/mL) | MFC [31]: 2 µM (≈ 1.85 µg/mL) | MFC [32]: 2 µM (≈ 1.85 µg/mL) | MFC [33]: 1 µM (≈ 0.924 µg/mL) | MIC [34]: 1 µM | MIC95 [35]: 0.25 µM (≈ 0.231 µg/mL) | MIC95 [36]: 0.25 µM (≈ 0.231 µg/mL) | MIC [37]: 1 µM | MIC [38]: 1 µM
